Assay results taken from ChEMBL document CHEMBL1208762, “Enhanced selectivity profile of pyrazole-urea based DFG-out p38alpha inhibitors” (Bioorg Med Chem Lett, 2010).
pIC50: −log10 of the molar value. In brackets after ≈: the same amount, converted by molar mass.

Tests used:
[1] = target: T1, Mitogen-activated protein kinase 14 (Homo sapiens, UniProt Q16539); experiment: Inhibition of active p38alpha
Procedure, shortened: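 Compound preincubated with active p38α; kinase activity then read by adding MK2 and its substrate (cascade format). IC50 is the mean of three experiments, SD <15%.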

[2] = target: T1, Mitogen-activated protein kinase 14; experiment: Inhibition of unactive p38alpha
Procedure, shortened: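 Unactive p38α preincubated with compound, then activated by MKK6 and diluted into an MK2 plus substrate mixture (cascade format). IC50 is the mean of three experiments, SD <15%.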

[3] = Permeability of the compound by PAMPA method; assay type: ADME
[4] = target: CYP2D6 (Homo sapiens, UniProt P10635); experiment: Inhibition of CYP2D6 at 3 uM; assay type: ADME
Sequence of CYP2D6 (P10635 whole entry, canonical isoform): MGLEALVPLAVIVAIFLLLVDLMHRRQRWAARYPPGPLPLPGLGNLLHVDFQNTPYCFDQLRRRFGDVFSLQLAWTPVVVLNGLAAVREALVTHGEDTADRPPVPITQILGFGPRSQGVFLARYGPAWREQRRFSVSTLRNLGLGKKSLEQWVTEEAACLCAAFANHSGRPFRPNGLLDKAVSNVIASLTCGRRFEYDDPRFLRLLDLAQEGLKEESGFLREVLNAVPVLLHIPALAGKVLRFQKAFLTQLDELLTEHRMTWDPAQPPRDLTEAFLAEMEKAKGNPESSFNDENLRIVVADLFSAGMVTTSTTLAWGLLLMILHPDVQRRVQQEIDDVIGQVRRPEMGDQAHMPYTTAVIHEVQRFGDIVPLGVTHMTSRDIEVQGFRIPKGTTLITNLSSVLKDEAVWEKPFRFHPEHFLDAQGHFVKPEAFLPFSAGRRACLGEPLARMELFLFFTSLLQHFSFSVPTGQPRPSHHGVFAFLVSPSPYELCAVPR
Procedure, shortened: (§1)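 Compound tested at 3 µM against a cocktail of CYP1A2, 2C9, 2D6 and 3A4; the result is given as % inhibition for each isoform.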

[5] = Solubility of the compound in phosphate buffer at pH 6.5 by turbidimetric; assay type: physicochemical
Procedure, shortened: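 Kinetic solubility measured turbidimetrically in phosphate buffer at pH 6.5. The value is reported as a range between the minimum and maximum kinetic solubility, in µM.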

[6] = target: CYP3A4 (Homo sapiens, UniProt P08684); experiment: Inhibition of CYP3A4 at 3 uM; assay type: ADME; procedure, shortened: as §1
Sequence of CYP3A4 (P08684 whole entry): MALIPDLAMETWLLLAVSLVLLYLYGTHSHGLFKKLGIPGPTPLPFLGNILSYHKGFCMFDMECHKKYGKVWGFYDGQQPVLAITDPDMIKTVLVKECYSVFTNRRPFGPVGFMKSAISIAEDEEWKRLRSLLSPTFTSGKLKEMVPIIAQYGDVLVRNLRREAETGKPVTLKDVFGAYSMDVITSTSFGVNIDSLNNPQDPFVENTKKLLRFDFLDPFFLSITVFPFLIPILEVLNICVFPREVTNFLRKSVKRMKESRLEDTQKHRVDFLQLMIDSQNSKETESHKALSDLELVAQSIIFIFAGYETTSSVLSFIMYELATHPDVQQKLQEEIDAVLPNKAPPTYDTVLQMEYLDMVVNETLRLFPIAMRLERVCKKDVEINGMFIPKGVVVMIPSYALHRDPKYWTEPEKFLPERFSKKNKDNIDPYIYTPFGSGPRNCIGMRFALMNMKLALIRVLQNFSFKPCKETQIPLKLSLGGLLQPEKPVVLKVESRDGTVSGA

[7] = target: CYP2C9 (Homo sapiens, UniProt P11712); experiment: Inhibition of CYP2C9 at 3 uM; assay type: ADME; procedure, shortened: as §1
Sequence of CYP2C9 (P11712 whole entry): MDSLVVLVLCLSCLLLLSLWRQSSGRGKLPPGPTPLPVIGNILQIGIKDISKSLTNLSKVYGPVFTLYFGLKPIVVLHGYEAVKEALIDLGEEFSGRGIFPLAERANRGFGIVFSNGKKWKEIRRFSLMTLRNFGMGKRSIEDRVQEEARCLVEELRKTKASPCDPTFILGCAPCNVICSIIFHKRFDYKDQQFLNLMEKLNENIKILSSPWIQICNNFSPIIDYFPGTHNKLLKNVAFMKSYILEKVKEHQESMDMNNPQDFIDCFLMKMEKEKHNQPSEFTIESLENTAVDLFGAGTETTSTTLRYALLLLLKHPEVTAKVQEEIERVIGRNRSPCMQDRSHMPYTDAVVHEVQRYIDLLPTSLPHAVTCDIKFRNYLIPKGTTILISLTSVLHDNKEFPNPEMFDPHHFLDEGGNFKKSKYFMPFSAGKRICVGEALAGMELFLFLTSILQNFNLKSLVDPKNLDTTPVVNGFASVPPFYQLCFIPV

[8] = target: T2, CYP1A2 (Homo sapiens, UniProt P05177); experiment: Inhibition of CYP1A2 at 3 uM; assay type: ADME; procedure, shortened: as §1
T2 sequence (P05177 whole entry): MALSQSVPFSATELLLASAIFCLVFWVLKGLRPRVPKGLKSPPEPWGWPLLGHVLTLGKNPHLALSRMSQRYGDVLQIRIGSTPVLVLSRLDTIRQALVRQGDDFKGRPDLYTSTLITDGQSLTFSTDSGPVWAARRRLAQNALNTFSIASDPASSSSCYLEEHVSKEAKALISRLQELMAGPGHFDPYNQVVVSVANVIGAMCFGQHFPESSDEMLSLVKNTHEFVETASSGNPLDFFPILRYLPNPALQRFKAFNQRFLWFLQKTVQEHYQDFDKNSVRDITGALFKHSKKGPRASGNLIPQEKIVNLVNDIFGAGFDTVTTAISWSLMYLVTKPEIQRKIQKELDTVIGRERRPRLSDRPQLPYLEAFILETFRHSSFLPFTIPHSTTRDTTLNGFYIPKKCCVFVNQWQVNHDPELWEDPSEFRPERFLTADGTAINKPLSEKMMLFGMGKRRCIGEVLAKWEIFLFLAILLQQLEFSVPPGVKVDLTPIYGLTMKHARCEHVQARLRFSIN

[9] = target: hERG (KCNH2) (Homo sapiens, UniProt Q12809); experiment: Displacement of [3H]dofetilide from human ERG at 10 uM; conditions: probe [3H]dofetilide
Sequence of hERG (KCNH2) (Q12809 whole entry): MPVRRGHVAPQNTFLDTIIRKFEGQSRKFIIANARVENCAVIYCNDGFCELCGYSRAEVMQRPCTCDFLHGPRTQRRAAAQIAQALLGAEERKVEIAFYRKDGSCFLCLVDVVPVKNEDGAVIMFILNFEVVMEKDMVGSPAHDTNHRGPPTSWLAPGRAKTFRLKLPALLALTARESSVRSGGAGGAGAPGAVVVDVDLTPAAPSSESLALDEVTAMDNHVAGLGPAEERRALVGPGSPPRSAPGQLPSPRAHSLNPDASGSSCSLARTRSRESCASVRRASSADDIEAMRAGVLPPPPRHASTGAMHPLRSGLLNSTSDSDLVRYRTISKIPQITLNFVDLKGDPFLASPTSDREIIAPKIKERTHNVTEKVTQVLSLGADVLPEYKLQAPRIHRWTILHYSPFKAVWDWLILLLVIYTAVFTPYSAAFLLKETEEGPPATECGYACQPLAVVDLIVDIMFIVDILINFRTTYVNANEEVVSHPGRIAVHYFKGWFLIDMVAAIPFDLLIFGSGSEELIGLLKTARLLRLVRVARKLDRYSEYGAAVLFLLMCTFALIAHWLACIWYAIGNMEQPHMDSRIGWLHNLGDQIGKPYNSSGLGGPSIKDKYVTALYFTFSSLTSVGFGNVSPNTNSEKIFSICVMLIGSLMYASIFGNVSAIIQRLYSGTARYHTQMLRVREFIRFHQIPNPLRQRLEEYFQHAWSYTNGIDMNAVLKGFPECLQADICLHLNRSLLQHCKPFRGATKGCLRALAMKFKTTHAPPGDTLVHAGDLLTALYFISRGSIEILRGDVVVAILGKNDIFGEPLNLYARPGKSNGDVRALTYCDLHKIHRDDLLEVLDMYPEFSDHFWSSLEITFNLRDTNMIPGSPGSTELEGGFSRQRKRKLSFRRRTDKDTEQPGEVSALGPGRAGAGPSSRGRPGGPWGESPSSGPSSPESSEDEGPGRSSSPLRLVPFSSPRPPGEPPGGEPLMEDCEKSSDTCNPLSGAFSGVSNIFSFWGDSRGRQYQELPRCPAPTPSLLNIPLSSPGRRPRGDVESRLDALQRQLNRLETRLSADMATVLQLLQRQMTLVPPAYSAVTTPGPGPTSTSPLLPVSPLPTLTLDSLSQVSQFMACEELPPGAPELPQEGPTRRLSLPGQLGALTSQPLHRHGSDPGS

T1 sequence (Q16539 whole entry): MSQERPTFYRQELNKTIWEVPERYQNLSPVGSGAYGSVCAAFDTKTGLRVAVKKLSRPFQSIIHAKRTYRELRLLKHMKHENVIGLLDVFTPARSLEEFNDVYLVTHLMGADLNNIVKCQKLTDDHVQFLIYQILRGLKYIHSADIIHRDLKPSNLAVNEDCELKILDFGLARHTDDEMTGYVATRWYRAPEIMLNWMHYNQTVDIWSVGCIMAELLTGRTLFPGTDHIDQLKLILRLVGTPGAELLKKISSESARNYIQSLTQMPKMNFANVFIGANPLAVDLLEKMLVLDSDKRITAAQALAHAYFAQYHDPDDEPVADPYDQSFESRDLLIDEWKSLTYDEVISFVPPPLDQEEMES

Work on `CC(C)(C)c1cc(NC(=O)Nc2ccccc2)n(-c2cccc(CN)c2)n1` yielded a pIC50 [1] of less than 4.78 and a pIC50 [2] of 5.55.

With `CC(C)(C)c1cc(NC(=O)Nc2ccccc2)n(-c2cccc(CNC(=O)CN)c2)n1` the pIC50 [1] was 5.64 and the pIC50 [2] was 6.75.

For `COC(=O)NCC(=O)NCc1cccc(-n2nc(C(C)(C)C)cc2NC(=O)Nc2ccccc2)c1`, the pIC50 [1] was 6.54 and the pIC50 [2] was 6.75.

For `CC(C)(C)c1cc(NC(=O)Nc2ccccc2)n(-c2cccc(CNC(=O)CNC=O)c2)n1`, the pIC50 [1] was 6.48 and the pIC50 [2] was 7.17.

Work on `CC(=O)NCC(=O)NCc1cccc(-n2nc(C(C)(C)C)cc2NC(=O)Nc2ccccc2)c1` yielded a pIC50 [1] of 7.47, a Papp [3] of 7.38 ×10⁻⁶ cm/s and an inhibition at 3 µM [4] of 2%. It also gave a solubility kinetic [5] greater than 200 µM, an inhibition at 3 µM [6] of 0% and an inhibition at 3 µM [7] of 0%. The pIC50 [2] was 8.22, the inhibition at 3 µM [8] was 5% and the inhibition at 10 µM [9] was -11%.

`CC(C)(C)c1cc(NC(=O)Nc2ccccc2)n(-c2cccc(CNC(=O)CNC(=O)c3ccccc3)c2)n1` gave a pIC50 [1] of 6.36 and a pIC50 [2] of 6.77.

`CC(C)(C)c1cc(NC(=O)Nc2ccccc2)n(-c2cccc(CNC(=O)CNC(=O)c3cccnc3)c2)n1` gave a pIC50 [1] of 6.69 and a pIC50 [2] of 7.29.

`Cc1cc(C(=O)NCC(=O)NCc2cccc(-n3nc(C(C)(C)C)cc3NC(=O)Nc3ccccc3)c2)no1` gave a pIC50 [1] of 6.61 and a pIC50 [2] of 7.42.

`CC(C)(C)c1cc(NC(=O)Nc2ccccc2)n(-c2cccc(CNC(=O)CNC(=O)c3ccco3)c2)n1` gave a pIC50 [1] of 7.06 and a pIC50 [2] of 7.74.

`CC(=O)NC(C)C(=O)NCc1cccc(-n2nc(C(C)(C)C)cc2NC(=O)Nc2ccccc2)c1` (stereo not given) showed a pIC50 [1] of 6.32 and a pIC50 [2] of 6.77.

In the case of `CC(=O)NC1(C(=O)NCc2cccc(-n3nc(C(C)(C)C)cc3NC(=O)Nc3ccccc3)c2)CCCC1`, the pIC50 [1] was 5.34 and the pIC50 [2] was 6.15.

`CC(C)(C)c1cc(NC(=O)Nc2ccccc2)n(-c2cccc(CNC(=O)CNS(C)(=O)=O)c2)n1` gave a pIC50 [1] of 6.19 and a pIC50 [2] of 6.97.

With `CC(=O)NCC(=O)N(C)Cc1cccc(-n2nc(C(C)(C)C)cc2NC(=O)Nc2ccccc2)c1` the pIC50 [1] was 5.80 and the pIC50 [2] was 6.68.

`CC(C)(C)c1cc(NC(=O)Nc2ccccc2)n(-c2cccc(CNC(=O)CN3CCCC3=O)c2)n1` gave a pIC50 [1] of 6.53 and a pIC50 [2] of 7.17.

Work on `CC(C)(C)c1cc(NC(=O)Nc2ccccc2)n(-c2cccc(CNC(=O)CN3CCOC3=O)c2)n1` yielded a pIC50 [1] of 6.22 and a pIC50 [2] of 6.73.

Work on `CC(C)(C)c1cc(NC(=O)Nc2ccccc2)n(-c2cccc(CNC(=O)Cn3ccccc3=O)c2)n1` yielded a pIC50 [1] of 7.20, a Papp [3] of 12.9 ×10⁻⁶ cm/s and an inhibition at 3 µM [4] of 21%. For the same molecule, the solubility kinetic [5] was 50 µM (≈ 24.9 µg/mL), the inhibition at 3 µM [6] was 30% and the inhibition at 3 µM [7] was 6%. It also gave a pIC50 [2] of 7.80, an inhibition at 3 µM [8] of 4% and an inhibition at 10 µM [9] of 9%.

`CC(C)(C)c1cc(NC(=O)Nc2ccccc2)n(-c2cccc(CNC(=O)Cn3ccnc3)c2)n1` gave a pIC50 [1] of 6.27 and a pIC50 [2] of 6.64.

Work on `Cc1nccn1CC(=O)NCc1cccc(-n2nc(C(C)(C)C)cc2NC(=O)Nc2ccccc2)c1` yielded a pIC50 [1] of 6.17 and a pIC50 [2] of 6.88.

Molecule `CC(C)(C)c1cc(NC(=O)Nc2ccccc2)n(-c2cccc(CNC(=O)Cn3cccn3)c2)n1` has a pIC50 [1] of 6.87 and a pIC50 [2] of 7.31.

In the case of `Cc1ccn(CC(=O)NCc2cccc(-n3nc(C(C)(C)C)cc3NC(=O)Nc3ccccc3)c2)n1`, the pIC50 [1] was 6.70, the Papp [3] was 4.8 ×10⁻⁶ cm/s and the inhibition at 3 µM [4] was 18%. It also gave a solubility kinetic [5] of 100 µM (≈ 48.6 µg/mL), an inhibition at 3 µM [6] of 26% and an inhibition at 3 µM [7] of 5%. For the same molecule, the pIC50 [2] was 7.55, the inhibition at 3 µM [8] was 4% and the inhibition at 10 µM [9] was 3%.

`Cc1cc(C)n(CC(=O)NCc2cccc(-n3nc(C(C)(C)C)cc3NC(=O)Nc3ccccc3)c2)n1` gave a pIC50 [1] of 6.48 and a pIC50 [2] of 7.11.

Molecule `CC(C)(C)c1cc(NC(=O)Nc2ccccc2)n(-c2cccc(CNC(=O)CCC(=O)O)c2)n1` has a pIC50 [1] of 6.41 and a pIC50 [2] of 7.43.

In the case of `CC(C)(CC(=O)NCc1cccc(-n2nc(C(C)(C)C)cc2NC(=O)Nc2ccccc2)c1)C(=O)O`, the pIC50 [1] was 5.43 and the pIC50 [2] was 7.41.

In the case of `CC(C)(C)c1cc(NC(=O)Nc2ccccc2)n(-c2cccc(CNC(=O)C3C[C@H]3C(=O)O)c2)n1` (stereo not given in full), the pIC50 [1] was 5.96 and the pIC50 [2] was 7.52.

`CC(C)(C)c1cc(NC(=O)Nc2ccccc2)n(-c2cccc(CNC(=O)C3CCCC[C@H]3C(=O)O)c2)n1` (stereo not given in full) gave a pIC50 [1] of 5.47 and a pIC50 [2] of 7.24.

Molecule `CC(C)(C)c1cc(NC(=O)Nc2ccccc2)n(-c2cccc(CNC(=O)C3CC=CC[C@H]3C(=O)O)c2)n1` (stereo not given in full) has a pIC50 [1] of 6.13 and a pIC50 [2] of 7.85.

Work on `CC(C)(C)c1cc(NC(=O)Nc2cccc3ccccc23)n(-c2cccc(CNC(=O)CCC(=O)O)c2)n1` yielded a pIC50 [1] of 8.22 and a pIC50 [2] of 8.30.
